The values that follow come from ChEMBL document CHEMBL1795318, “Development of tetrahydroisoquinoline-based hydroxamic acid derivatives: potent histone deacetylase inhibitors with marked in vitro and in vivo antitumor activities” (J Med Chem, 2011).

pIC50: −log10 of the molar value.

The target in one assay is T1, Histone deacetylase 8 (Homo sapiens, UniProt Q9BY41).
T1 sequence (Q9BY41 whole entry): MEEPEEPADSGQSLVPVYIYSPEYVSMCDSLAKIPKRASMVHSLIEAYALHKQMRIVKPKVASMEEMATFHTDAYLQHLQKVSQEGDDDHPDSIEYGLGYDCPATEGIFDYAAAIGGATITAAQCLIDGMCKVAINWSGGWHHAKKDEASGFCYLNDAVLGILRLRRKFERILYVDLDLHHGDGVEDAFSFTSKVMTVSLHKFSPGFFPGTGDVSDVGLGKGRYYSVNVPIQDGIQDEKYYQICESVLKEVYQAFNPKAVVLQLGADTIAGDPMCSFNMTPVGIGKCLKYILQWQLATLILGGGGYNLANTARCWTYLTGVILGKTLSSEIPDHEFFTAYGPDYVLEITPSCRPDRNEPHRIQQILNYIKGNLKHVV
Kind of assay: Inhibition of HDAC8 after 30 mins by fluorescence microplate reader. The method in brief: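 HDAC8 mixed with compound at various concentrations, fluorogenic substrate added, 37 °C for 30 min; stopped with developer containing trypsin and TSA. Fluorescence read after 20 min (ex 390/em 460 nm); inhibition relative to control wells, IC50 by regression of concentration/inhibition data; mean ± SD of at least three determinations.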

The test system of another assay is A549. Kind of assay: Cytotoxicity against human A549 cells after 48 hrs by MTT assay. To be noted: A549, 48 h. The class given is functional, cell-based. The method in brief:
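Cells kept in RPMI1640 with 10% FBS, 37 °C, 5% CO₂; seeded day before dosing, grown ≥4 h, treated with a concentration series for 48 h. MTT 0.5% solution added, 4 h further; formazan dissolved in DMSO 15 min, absorbance at 570 nm. Mean of three experiments.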
In general terms: Formazan colour is commonly taken as a measure of viable cells.

The next assay has as its system MDA-MB-231. The assay can be described thus: Cytotoxicity against human MDA-MB-231 cells after 48 hrs by MTT assay. The class given is functional, cell-based. As to conditions: MDA-MB-231, 48 h.
The next assay concerns NB-4. Kind of assay: Cytotoxicity against human NB4 cells after 48 hrs by MTT assay. The class given is functional, cell-based. To be noted: NB-4, 48 h.
Assay [1] addresses T2, Protein deacetylase HDAC6 (Homo sapiens, UniProt Q9UBN7).
T2 sequence (Q9UBN7 whole entry): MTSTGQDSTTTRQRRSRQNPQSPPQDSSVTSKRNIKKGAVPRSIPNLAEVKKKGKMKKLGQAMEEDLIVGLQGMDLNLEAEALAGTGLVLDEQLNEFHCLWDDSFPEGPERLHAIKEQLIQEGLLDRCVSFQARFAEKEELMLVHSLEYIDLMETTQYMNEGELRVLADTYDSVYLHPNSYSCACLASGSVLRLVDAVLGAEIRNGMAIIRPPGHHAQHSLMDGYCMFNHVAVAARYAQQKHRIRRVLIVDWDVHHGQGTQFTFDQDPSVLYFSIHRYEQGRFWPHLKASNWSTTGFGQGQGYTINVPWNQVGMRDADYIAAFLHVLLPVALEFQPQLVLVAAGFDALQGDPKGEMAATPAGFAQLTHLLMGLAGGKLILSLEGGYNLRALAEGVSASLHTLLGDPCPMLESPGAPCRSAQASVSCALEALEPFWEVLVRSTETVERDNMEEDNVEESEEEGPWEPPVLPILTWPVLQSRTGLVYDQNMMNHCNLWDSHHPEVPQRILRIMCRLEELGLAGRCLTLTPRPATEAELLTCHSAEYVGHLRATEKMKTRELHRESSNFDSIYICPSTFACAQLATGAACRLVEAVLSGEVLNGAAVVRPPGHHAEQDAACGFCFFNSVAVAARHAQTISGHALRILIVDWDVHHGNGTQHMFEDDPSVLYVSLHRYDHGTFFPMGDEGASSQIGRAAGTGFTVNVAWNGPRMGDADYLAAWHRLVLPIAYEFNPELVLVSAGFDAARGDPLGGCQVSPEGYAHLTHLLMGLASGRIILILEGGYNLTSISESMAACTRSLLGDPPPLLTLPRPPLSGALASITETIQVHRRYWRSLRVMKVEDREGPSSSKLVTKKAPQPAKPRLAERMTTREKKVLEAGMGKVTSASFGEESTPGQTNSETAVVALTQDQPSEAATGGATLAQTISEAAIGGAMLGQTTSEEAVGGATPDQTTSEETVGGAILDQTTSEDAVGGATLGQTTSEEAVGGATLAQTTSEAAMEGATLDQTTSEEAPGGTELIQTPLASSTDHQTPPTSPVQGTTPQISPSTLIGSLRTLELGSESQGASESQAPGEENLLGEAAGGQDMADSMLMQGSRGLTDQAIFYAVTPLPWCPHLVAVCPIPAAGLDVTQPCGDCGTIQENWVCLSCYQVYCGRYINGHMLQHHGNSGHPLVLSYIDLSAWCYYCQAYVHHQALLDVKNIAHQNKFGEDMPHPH
Kind of assay: Inhibition of HDAC6 in human HeLa cell nuclear extract after 30 mins by fluorescence microplate reader.

The test system of the next assay is HeLa. The assay can be described thus: Cytotoxicity against human HeLa cells after 48 hrs by MTT assay. The class given is functional, cell-based.
A further assay has as its system K562. Kind of assay: Cytotoxicity against human K562 cells after 48 hrs by MTT assay. The class given is functional, cell-based. As to conditions: K562, 48 h.
The target in a further assay is Histone deacetylase. Kind of assay: Inhibition of HDAC in human HeLa cell nuclear extract after 30 mins by fluorescence microplate reader. The class given is protein assay.
The test system of the next assay is HL-60. Kind of assay: Cytotoxicity against human HL60 cells after 48 hrs by MTT assay. The format is functional, cell-based. To be noted: HL-60, 48 h.

By pIC50 is commonly meant the IC50 on a negative log10 scale, so that one unit is a factor of ten. Low readings indicate a high IC50, high ones a low IC50. In the case of `COc1ccc(NC(=O)[C@@H]2Cc3ccc(OCC(=O)NO)cc3CN2C(=O)[C@H](CC(C)C)NC(=O)OC(C)(C)C)cc1`, the pIC50 against Histone deacetylase 8 was 6.79.
With `COc1ccc(NC(=O)[C@@H]2Cc3ccc(OCC(=O)NO)cc3CN2C(=O)Cc2ccccc2)cc1`, the results for the pIC50 with A549, against Histone deacetylase 8 and in the assay with MDA-MB-231 were 3.93, 6.85 and 5.35, respectively.
For orientation: IC50 means the point on the concentration scale where inhibition reaches its midpoint. In the case of `CC[C@H](C)[C@H](NC(=O)[C@@H](NC(=O)OC(C)(C)C)C(C)C)C(=O)N1Cc2cc(OCC(=O)NO)ccc2C[C@H]1C(=O)Nc1ccc(OC)cc1`, the pIC50 is 4.20 with NB-4; 6.94 in assay [1]; 6.70 against Histone deacetylase 8; 3.78 in the assay with HeLa; 5.56 in the assay on K562. The same compound displayed an IC50 on Histone deacetylase of 0.128 µM.
In the case of `CC[C@H](C)[C@H](NC(=O)[C@@H]1CCCN1C(=O)OC(C)(C)C)C(=O)N1Cc2cc(OCC(=O)NO)ccc2C[C@H]1C(=O)Nc1ccc(OC)cc1`, the pIC50 in the assay with NB-4 was 5.29; in [1], 6.85; against Histone deacetylase 8, 6.72; in the assay with HeLa it was 3.74; in the assay on K562, 5.63; with HL-60, 4.11. Also, at Histone deacetylase, the IC50 turned out to be 0.065 µM.
With `COc1ccc(NC(=O)[C@@H]2Cc3ccc(OCC(=O)NO)cc3CN2C(=O)[C@H](Cc2ccccc2)NC(=O)OC(C)(C)C)cc1`, the pIC50 in the assay on A549 was 4.90; against Histone deacetylase 8, 6.99; in the assay with MDA-MB-231, 5.89.
`COc1ccc(NC(=O)[C@@H]2Cc3ccc(OCC(=O)NO)cc3CN2C(=O)[C@@H](N)C(C)C)cc1` had a pIC50 at Histone deacetylase 8 of 5.99.
The same measure, in the same setting: to `COc1ccc(NC(=O)[C@@H]2Cc3ccc(OCC(=O)NO)cc3CN2C(=O)[C@H](Cc2ccc(O)cc2)NC(=O)OC(C)(C)C)cc1` belongs 6.76.
In the case of `COc1ccc(NC(=O)[C@@H]2Cc3ccc(OCC(=O)NO)cc3CN2C(=O)CCc2ccccc2)cc1`, the pIC50 is 5.32 in the assay on A549, 6.30 at Histone deacetylase 8 and 5.82 with MDA-MB-231.
Regarding `COc1ccc(NC(=O)[C@@H]2Cc3ccc(OCC(=O)NO)cc3CN2Cc2ccccc2)cc1`, the pIC50 against Histone deacetylase 8 was 5.72.
Same read-out and setting: to `COc1ccc(NC(=O)[C@@H]2Cc3ccc(OCC(=O)NO)cc3CN2CCc2ccccc2)cc1` belongs 5.99.
Same read-out and setting: to `O=C(COc1ccc2c(c1)CN(C(=O)CCc1ccccc1)[C@H](C(=O)Nc1ccccc1)C2)NO` belongs 6.12.
Same read-out and setting: in the case of `COc1ccc(NC(=O)[C@@H]2Cc3ccc(OCC(=O)NO)cc3CN2C(=O)[C@@H]2CCCN2)cc1` it was 6.32.
For the compound `CC[C@H](C)[C@H](NC(=O)C1CCNCC1)C(=O)N1Cc2cc(OCC(=O)NO)ccc2C[C@H]1C(=O)Nc1ccc(OC)cc1.Cl`, the negative logarithm of the IC50 (pIC50) is less than 3.70 with NB-4; 6.77 in assay [1]; 5.84 at Histone deacetylase 8; 3.99 in the assay on HeLa; 4.29 in the assay on K562. The compound further yielded an IC50 on Histone deacetylase of 0.071 µM.
Turning to `COc1ccc(NC(=O)[C@@H]2Cc3ccc(OCC(=O)NO)cc3CN2C(=O)[C@@H](NC(=O)OC(C)(C)C)C(C)C)cc1`, the results for the pIC50 in the assay with A549, at Histone deacetylase 8 and in the assay with MDA-MB-231 were 6.08, 6.98 and 5.80, respectively.
Regarding `COc1ccc(NC(=O)[C@@H]2Cc3ccc(OCC(=O)NO)cc3CN2C(=O)CN)cc1`, at Histone deacetylase 8, the pIC50 was 5.67.
Same read-out and setting: to `COc1ccc(NC(=O)[C@@H]2Cc3ccc(OCC(=O)NO)cc3CN2C(=O)CNC(=O)OC(C)(C)C)cc1` belongs 6.29; to `COc1ccc(NC(=O)[C@@H]2Cc3ccc(OCC(=O)NO)cc3CN2C(=O)[C@H](C)N)cc1`, 5.89.
Take `COc1ccc(NC(=O)[C@@H]2Cc3ccc(OCC(=O)NO)cc3CN2C(=O)CCCc2ccccc2)cc1`: the negative logarithm of the IC50 (pIC50) in the assay with A549 is 5.45; against Histone deacetylase 8, 6.94; with MDA-MB-231, 5.56.
`COc1ccc(NC(=O)[C@@H]2Cc3ccc(OCC(=O)NO)cc3CN2C(=O)[C@@H](N)Cc2ccccc2)cc1` gave a pIC50 against Histone deacetylase 8 of 6.43.
Still for that read-out and setting: to `COc1ccc(NC(=O)[C@@H]2Cc3ccc(OCC(=O)NO)cc3CN2C(=O)[C@@H](N)CC(C)C)cc1` belongs 6.17.
Turning to `CC[C@H](C)[C@H](NC(=O)[C@@H]1CCCN1)C(=O)N1Cc2cc(OCC(=O)NO)ccc2C[C@H]1C(=O)Nc1ccc(OC)cc1.Cl`, the negative-log IC50 (pIC50) with NB-4 is 5.03; in assay [1], 6.72; against Histone deacetylase 8, 7.33; in the assay on HeLa it was less than 3.70; in the assay on K562, 5.18; in the assay with HL-60, 4.16. In addition, the IC50 at Histone deacetylase is 0.108 µM.
At Histone deacetylase 8, `CC[C@H](C)[C@H](N)C(=O)N1Cc2cc(OCC(=O)NO)ccc2C[C@H]1C(=O)Nc1ccc(OC)cc1` showed a pIC50 of 5.98.
The same measure, in the same setting: in the case of `COc1ccc(NC(=O)[C@@H]2Cc3ccc(OCC(=O)NO)cc3CN2C(=O)[C@H](C)NC(=O)OC(C)(C)C)cc1` it was 6.74.
With `COc1ccc(NC(=O)[C@@H]2Cc3ccc(OCC(=O)NO)cc3CN2C(=O)c2ccccc2)cc1`, the pIC50 with A549 was 5.23; at Histone deacetylase 8 it was 6.79; in the assay with MDA-MB-231, 5.52.
On Histone deacetylase 8, `O=C(COc1ccc2c(c1)CN(C(=O)CCc1ccccc1)[C@H](C(=O)NCCc1ccccc1)C2)NO` gave a pIC50 of 6.16.
As to `CC[C@H](C)[C@H](NC(=O)C1CCN(C(=O)OC(C)(C)C)CC1)C(=O)N1Cc2cc(OCC(=O)NO)ccc2C[C@H]1C(=O)Nc1ccc(OC)cc1`, the negative logarithm of the IC50 (pIC50) in the assay with NB-4 was 4.17; in assay [1] it was 6.79; at Histone deacetylase 8 it was 6.83; in the assay on HeLa, less than 3.70; in the assay on K562, 4.91. Moreover, the IC50 against Histone deacetylase came out at 0.214 µM.
With `COc1ccc(NC(=O)[C@@H]2Cc3ccc(OCC(=O)NO)cc3CN2CCCc2ccccc2)cc1`, the pIC50 on Histone deacetylase 8 is 5.76.
`COc1ccc(NC(=O)[C@@H]2Cc3ccc(OCC(=O)NO)cc3CN2C(=O)[C@@H](N)Cc2ccc(O)cc2)cc1` gave a negative-log IC50 (pIC50) at Histone deacetylase 8 of 6.20.
As for `CC[C@H](C)[C@H](NC(=O)[C@@H](N)C(C)C)C(=O)N1Cc2cc(OCC(=O)NO)ccc2C[C@H]1C(=O)Nc1ccc(OC)cc1.Cl`, the pIC50 in the assay on NB-4 was 4.16; in assay [1] it was 6.79; against Histone deacetylase 8 it was 7.17; in the assay with HeLa, 3.93; in the assay on K562, 4.69. The IC50 at Histone deacetylase was found to be 0.073 µM.
On Histone deacetylase 8, `COc1ccc(NC(=O)[C@@H]2Cc3ccc(OCC(=O)NO)cc3CN2C(=O)[C@@H]2CCCN2C(=O)OC(C)(C)C)cc1` gave a pIC50 of 6.67.
